Calls of active or inactive are those of the source.
How the values were obtained:
[1] = target: T1, Toll-like receptor 7 (Homo sapiens) (UniProt Q9NYK1); assay: Activation of human TLR7 expressed in HEK293XL assessed as induction of NF-kappaB activity by reporter gene assay
T1 sequence (whole entry): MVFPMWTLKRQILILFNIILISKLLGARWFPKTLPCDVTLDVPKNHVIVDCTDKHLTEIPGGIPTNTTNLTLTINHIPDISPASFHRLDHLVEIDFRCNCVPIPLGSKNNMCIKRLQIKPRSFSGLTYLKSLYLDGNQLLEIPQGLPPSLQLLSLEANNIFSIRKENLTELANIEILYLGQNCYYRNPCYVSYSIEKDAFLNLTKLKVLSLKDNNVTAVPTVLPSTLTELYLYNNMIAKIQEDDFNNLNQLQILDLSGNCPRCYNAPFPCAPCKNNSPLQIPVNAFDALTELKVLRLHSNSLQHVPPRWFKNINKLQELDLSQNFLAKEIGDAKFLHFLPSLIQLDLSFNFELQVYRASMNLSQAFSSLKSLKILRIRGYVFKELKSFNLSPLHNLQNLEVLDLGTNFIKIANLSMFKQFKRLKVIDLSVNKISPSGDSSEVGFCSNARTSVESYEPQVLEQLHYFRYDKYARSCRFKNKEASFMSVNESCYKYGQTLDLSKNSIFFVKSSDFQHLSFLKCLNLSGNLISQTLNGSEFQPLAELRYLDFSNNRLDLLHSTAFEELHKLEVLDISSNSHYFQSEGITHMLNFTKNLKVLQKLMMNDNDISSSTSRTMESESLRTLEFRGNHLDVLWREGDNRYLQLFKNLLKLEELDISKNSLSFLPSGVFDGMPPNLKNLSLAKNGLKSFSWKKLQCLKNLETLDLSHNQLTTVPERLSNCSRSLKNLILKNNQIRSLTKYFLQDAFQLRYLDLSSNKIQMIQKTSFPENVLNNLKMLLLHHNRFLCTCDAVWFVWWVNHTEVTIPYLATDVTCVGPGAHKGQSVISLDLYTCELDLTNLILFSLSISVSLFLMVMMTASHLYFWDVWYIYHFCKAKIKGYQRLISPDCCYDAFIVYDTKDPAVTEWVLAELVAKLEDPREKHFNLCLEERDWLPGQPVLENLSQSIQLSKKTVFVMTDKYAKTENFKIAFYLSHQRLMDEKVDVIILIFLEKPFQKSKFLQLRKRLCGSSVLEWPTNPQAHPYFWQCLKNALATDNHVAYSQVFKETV
Method in brief: (§1)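 HEK293 cells stably expressing human TLR7 or TLR8, transiently transfected with SEAP reporter plasmid; medium replaced, SIMRA compounds added, 18 h incubation. Supernatant SEAP measured by QuantiBlue; expressed as fold increase in NF-κB activity over PBS control. Tabulated data at 50 μg/mL, representative of three independent experiments.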

[2] = target: T2, Toll-like receptor 8 (Homo sapiens) (UniProt Q9NR97); assay: Activation of human TLR8 expressed in HEK293XL assessed as induction of NF-kappaB activity by reporter gene assay; method in brief: as §1
T2 sequence (whole entry): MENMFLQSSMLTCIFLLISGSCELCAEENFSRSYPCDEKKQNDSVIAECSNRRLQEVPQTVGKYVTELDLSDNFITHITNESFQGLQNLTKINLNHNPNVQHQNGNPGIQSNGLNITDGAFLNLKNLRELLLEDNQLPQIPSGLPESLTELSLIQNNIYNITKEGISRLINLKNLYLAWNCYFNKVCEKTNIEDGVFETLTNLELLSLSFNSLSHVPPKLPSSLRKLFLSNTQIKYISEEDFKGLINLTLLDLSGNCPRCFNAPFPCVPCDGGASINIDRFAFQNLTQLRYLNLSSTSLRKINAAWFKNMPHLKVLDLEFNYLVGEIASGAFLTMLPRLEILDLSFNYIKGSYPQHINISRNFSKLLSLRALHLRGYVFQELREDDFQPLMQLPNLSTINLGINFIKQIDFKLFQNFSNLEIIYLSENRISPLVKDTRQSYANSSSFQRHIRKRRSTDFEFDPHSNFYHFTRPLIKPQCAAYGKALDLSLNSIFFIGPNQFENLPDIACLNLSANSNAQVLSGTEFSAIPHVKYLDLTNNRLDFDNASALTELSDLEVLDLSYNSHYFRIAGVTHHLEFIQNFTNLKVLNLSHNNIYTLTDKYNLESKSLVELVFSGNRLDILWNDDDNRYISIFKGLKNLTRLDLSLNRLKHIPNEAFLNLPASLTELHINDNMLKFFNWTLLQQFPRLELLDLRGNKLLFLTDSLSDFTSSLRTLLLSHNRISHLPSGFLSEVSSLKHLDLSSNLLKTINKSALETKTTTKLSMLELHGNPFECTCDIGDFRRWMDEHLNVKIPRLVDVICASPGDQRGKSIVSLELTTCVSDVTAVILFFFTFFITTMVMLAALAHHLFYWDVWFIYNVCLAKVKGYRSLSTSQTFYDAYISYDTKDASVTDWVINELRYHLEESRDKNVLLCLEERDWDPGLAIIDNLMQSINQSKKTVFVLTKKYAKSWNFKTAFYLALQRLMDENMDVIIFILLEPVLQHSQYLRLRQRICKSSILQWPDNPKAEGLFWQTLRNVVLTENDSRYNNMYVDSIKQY

[3] = species: Homo sapiens; assay: Immunostimulatory activity in human pDC assessed as induction of IP10 at 100 ug/ml after 24 hrs; format: functional
Method in brief: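 Human pDCs plated at 1 × 10^6 cells/mL; compounds in PBS added, 37 °C for 24 h; supernatant cytokines/chemokines by human Luminex multiplex kit.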

[4] = system: PBMC; assay: Immunomodulatory activity in human PBMC assessed as induction of IL6 after 24 hrs; format: functional, cell-based
Method in brief: (§2)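 Human PBMCs plated at 5 × 10^6 cells/mL; compounds dissolved in PBS added at various concentrations, 37 °C for 24 h. Supernatant cytokines/chemokines quantified with human Luminex multiplex kit.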

[5] = system: PBMC; assay: Immunomodulatory activity in human PBMC assessed as induction of MIP1alpha after 24 hrs; format: functional, cell-based; method in brief: as §2
[6] = system: PBMC; assay: Immunomodulatory activity in human PBMC assessed as induction of IL10 after 24 hrs; format: functional, cell-based; method in brief: as §2
[7] = system: PBMC; assay: Immunomodulatory activity in human PBMC assessed as induction of IP10 after 24 hrs; format: functional, cell-based; method in brief: as §2
[8] = system: PBMC; assay: Immunomodulatory activity in human PBMC assessed as induction of MCP1 after 24 hrs; format: functional, cell-based; method in brief: as §2
[9] = system: PBMC; assay: Immunomodulatory activity in human PBMC assessed as induction of IL12 after 24 hrs; format: functional, cell-based; method in brief: as §2
[10] = system: PBMC; assay: Immunomodulatory activity in human PBMC assessed as induction of MIP1beta after 24 hrs; format: functional, cell-based; method in brief: as §2
[11] = system: PBMC; assay: Immunomodulatory activity in human PBMC assessed as induction of TNFalpha after 24 hrs; format: functional, cell-based; method in brief: as §2
[12] = system: PBMC; assay: Immunomodulatory activity in human PBMC assessed as induction of IL1-beta after 24 hrs; format: functional, cell-based; method in brief: as §2
[13] = system: PBMC; assay: Immunomodulatory activity in human PBMC assessed as induction of IFNalpha after 24 hrs; format: functional, cell-based; method in brief: as §2

Measured: Activity

Nc1ccn([C@@H]2O[C@H](COP(=O)(S)O[C@H]3[C@@H](O)[C@H](n4cnc5c(N)ncnc54)O[C@@H]3CO)[C@@H](OP(=O)(S)OC[C@H]3O[C@@H](n4ccc(=O)[nH]c4=O)[C@H](O)[C@@H]3OP(=O)(S)OC[C@H]3O[C@@H](n4ccc(=O)[nH]c4=O)[C@H](O)[C@@H]3OP(=O)(S)OC[C@H]3O[C@@H](n4ccc5c(=O)[nH]c(N)nc54)[C@H](O)[C@@H]3OP(=O)(S)OC[C@H]3O[C@@H](n4cnc5c(N)ncnc54)[C@H](O)[C@@H]3OP(=O)(S)OC[C@H]3O[C@@H](n4cnc5c(N)ncnc54)[C@H](O)[C@@H]3OP(=O)(S)OC[C@H]3O[C@@H](n4ccc5c(=O)[nH]c(N)nc54)[C@H](O)[C@@H]3OP(=O)(S)OC[C@H]3O[C@@H](n4ccc(N)nc4=O)[C@H](O)[C@@H]3OP(=O)(S)OC[C@H]3O[C@@H](n4ccc(=O)[nH]c4=O)[C@H](O)[C@@H]3OP(=O)(S)OC[C@H]3O[C@@H](n4ccc(=O)[nH]c4=O)[C@H](O)[C@@H]3OP(=O)(S)OCC(O)COP(=O)(S)O[C@H]3[C@@H](O)[C@H](n4ccc(=O)[nH]c4=O)O[C@@H]3COP(=O)(S)O[C@H]3[C@@H](O)[C@H](n4ccc(=O)[nH]c4=O)O[C@@H]3COP(=O)(S)O[C@H]3[C@@H](O)[C@H](n4ccc(N)nc4=O)O[C@@H]3COP(=O)(S)O[C@H]3[C@@H](O)[C@H](n4ccc5c(=O)[nH]c(N)nc54)O[C@@H]3COP(=O)(S)O[C@H]3[C@@H](O)[C@H](n4cnc5c(N)ncnc54)O[C@@H]3COP(=O)(S)O[C@H]3[C@@H](O)[C@H](n4cnc5c(N)ncnc54)O[C@@H]3COP(=O)(S)O[C@H]3[C@@H](O)[C@H](n4ccc5c(=O)[nH]c(N)nc54)O[C@@H]3COP(=O)(S)O[C@H]3[C@@H](O)[C@H](n4ccc(=O)[nH]c4=O)O[C@@H]3COP(=O)(S)O[C@H]3[C@@H](O)[C@H](n4ccc(=O)[nH]c4=O)O[C@@H]3COP(=O)(S)O[C@H]3[C@@H](O)[C@H](n4ccc(N)nc4=O)O[C@@H]3COP(=O)(S)O[C@H]3[C@@H](O)[C@H](n4cnc5c(N)ncnc54)O[C@@H]3CO)[C@H]2O)c(=O)n1 (some centres undefined)
active: [1] | [2] | [3]

Nc1ccn([C@@H]2O[C@H](COP(=O)(S)O[C@H]3[C@@H](O)[C@H](n4cnc5c(N)ncnc54)O[C@@H]3COP(=O)(S)O[C@H]3[C@@H](O)[C@H](n4cnc5c(N)ncnc54)O[C@@H]3CO)[C@@H](OP(=O)(S)OC[C@H]3O[C@@H](n4ccc(=O)[nH]c4=O)[C@H](O)[C@@H]3OP(=O)(S)OC[C@H]3O[C@@H](n4ccc5c(=O)[nH]c(N)nc54)[C@H](O)[C@@H]3OP(=O)(S)OC[C@H]3O[C@@H](n4cnc5c(N)ncnc54)[C@H](O)[C@@H]3OP(=O)(S)OC[C@H]3O[C@@H](n4ccc(N)nc4=O)[C@H](O)[C@@H]3OP(=O)(S)OC[C@H]3O[C@@H](n4ccc5c(=O)[nH]c(N)nc54)[C@H](O)[C@@H]3OP(=O)(S)OC[C@H]3O[C@@H](n4ccc(N)nc4=O)[C@H](O)[C@@H]3OP(=O)(S)OC[C@H]3O[C@@H](n4ccc(=O)[nH]c4=O)[C@H](O)[C@@H]3OP(=O)(S)OC[C@H]3O[C@@H](n4ccc(=O)[nH]c4=O)[C@H](O)[C@@H]3OP(=O)(S)OCC(O)COP(=O)(S)O[C@H]3[C@@H](O)[C@H](n4ccc(=O)[nH]c4=O)O[C@@H]3COP(=O)(S)O[C@H]3[C@@H](O)[C@H](n4ccc(=O)[nH]c4=O)O[C@@H]3COP(=O)(S)O[C@H]3[C@@H](O)[C@H](n4ccc(N)nc4=O)O[C@@H]3COP(=O)(S)O[C@H]3[C@@H](O)[C@H](n4ccc5c(=O)[nH]c(N)nc54)O[C@@H]3COP(=O)(S)O[C@H]3[C@@H](O)[C@H](n4ccc(N)nc4=O)O[C@@H]3COP(=O)(S)O[C@H]3[C@@H](O)[C@H](n4cnc5c(N)ncnc54)O[C@@H]3COP(=O)(S)O[C@H]3[C@@H](O)[C@H](n4ccc5c(=O)[nH]c(N)nc54)O[C@@H]3COP(=O)(S)O[C@H]3[C@@H](O)[C@H](n4ccc(=O)[nH]c4=O)O[C@@H]3COP(=O)(S)O[C@H]3[C@@H](O)[C@H](n4ccc(N)nc4=O)O[C@@H]3COP(=O)(S)O[C@H]3[C@@H](O)[C@H](n4cnc5c(N)ncnc54)O[C@@H]3COP(=O)(S)O[C@H]3[C@@H](O)[C@H](n4cnc5c(N)ncnc54)O[C@@H]3CO)[C@H]2O)c(=O)n1 (some centres undefined)
active: [4] Dose-dependent effect | [5] Dose-dependent effect | [6] Dose-dependent effect | [7] Dose-dependent effect | [8] Dose-dependent effect | [9] Dose-dependent effect | [10] Dose-dependent effect | [11] Dose-dependent effect | [3] | [12] Dose-dependent effect | [13] Dose-dependent effect

From ChEMBL document CHEMBL1154352, “Toll-like receptor 7 selective synthetic oligoribonucleotide agonists: synthesis and structure-activity relationship studies” (J Med Chem, 2009)
